Common to all, as to assay type: functional
Experiment [1] relates to Cavia porcellus. In words: In vivo reversal activity versus ~90% block by rocuronium in guinea pig. The procedure, abridged:
(§1)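 Male Dunkin-Hartley guinea pigs (600-900 g), anaesthetized ip with pentobarbitone 10 mg/kg plus urethane 1000 mg/kg, tracheotomized and ventilated. Continuous iv rocuronium infusion (~10 nmol kg-1 min-1) was raised to a steady 85-90% block. Increasing iv doses of agent were given cumulatively. ED50 = 50% recovery versus preblock twitch, by regression. Mean ± SEM of at least two experiments, or one.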

In experiment [2] the test system is Cavia porcellus. In words: In vivo reversal activity versus ~90% block by rocuronium in guinea pig, expressed as % maximum reversal at 1018 umol/kg conc. The procedure, abridged:
as §1

Experiment [3] is filed under the species Mus musculus. In words: In vitro reversal activity versus ~90% block by rocuronium in isolated mouse hemidiaphragm, expressed as % of maximum reversal at a conc. of 360 uM.
Experiment [4] is filed under the species Mus musculus. The experiment in a line: In vitro reversal activity versus ~90% block by rocuronium in isolated mouse hemidiaphragm, expressed as effective conc.
The subject of experiment [5] is Cavia porcellus. The experiment in a line: In vivo reversal activity versus ~90% block by rocuronium in guinea pig, expressed as % of maximum reversal at 1.7 umol/kg conc. The procedure, abridged: as §1
For experiment [6], the species on record is Mus musculus. The experiment in a line: In vitro reversal activity versus ~90% block by rocuronium in isolated mouse hemidiaphragm, expressed as % of maximum reversal at 7.2 uM conc.
Experiment [7] deals with Cavia porcellus. In words: In vivo reversal activity versus ~90% block by rocuronium in guinea pig, expressed as % of maximum reversal at 47umol/kg conc. The procedure, abridged: (§2)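 Male Dunkin-Hartley guinea pigs (600-900 g) anaesthetized ip with pentobarbitone 10 mg/kg plus urethane 1000 mg/kg, tracheotomized and artificially ventilated. Continuous iv rocuronium bromide infusion (~10 nmol kg-1 min-1) raised until steady-state twitch block of 85-90%. Increasing single iv doses of reversal agent given by a separate catheter. Max reversal is peak twitch recovery versus preblock height at highest dose tested; means ± SEM, n ≥ 2 or single experiment.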

Experiment [8] is filed under the species Mus musculus. The experiment in a line: In vitro reversal activity versus ~90% block by rocuronium in isolated mouse hemidiaphragm, expressed as % of maximum reversal at 144 uM conc.
Experiment [9] deals with Cavia porcellus. The experiment in a line: In vivo reversal activity versus ~90% block by rocuronium in guinea pig, expressed as % of maximum reversal at 33.1 umol/kg conc. The procedure, abridged:
as §2

The species named for experiment [10] is Mus musculus. In words: In vitro reversal activity versus ~90% block by rocuronium in isolated mouse hemidiaphragm, expressed as % of maximum reversal at 10.8uM conc.
In experiment [11] the test system is Cavia porcellus. In words: In vivo reversal activity versus ~90% block by rocuronium in guinea pig, expressed as % of maximum reversal at 11 umol/kg conc. The procedure, abridged:
as §1

Experiment [12] is filed under the species Mus musculus. The experiment in a line: In vitro reversal activity versus ~90% block by rocuronium in isolated mouse hemidiaphragm, expressed as % of maximum reversal at 252 uM conc.
For experiment [13], the system named is Cavia porcellus. In words: In vivo reversal activity versus ~90% block by rocuronium in guinea pig, expressed as % of maximum reversal at 1.2 umol/kg conc. The procedure, abridged: as §1
The species named for experiment [14] is Mus musculus. In words: In vitro reversal activity versus ~90% block by rocuronium in isolated mouse hemidiaphragm, expressed as % of maximum reversal at 3.6 uM conc.
The species named for experiment [15] is Mus musculus. The experiment in a line: In vitro reversal activity versus ~90% block by rocuronium in isolated mouse hemidiaphragm, expressed as % of maximum reversal at 16.2 uM conc.
Experiment [16] concerns Cavia porcellus. In words: In vivo reversal activity versus ~90% block by rocuronium in guinea pig, expressed as % of maximum reversal at 2.1 umol/kg conc. The procedure, abridged:
as §2

Experiment [17] concerns Cavia porcellus. In words: In vivo reversal activity versus ~90% block by rocuronium in guinea pig, expressed as % of maximum reversal at 1.6 umol/kg conc. The procedure, abridged:
as §1

Experiment [18] is filed under the species Mus musculus. In words: In vitro reversal activity versus ~90% block by rocuronium in isolated mouse hemidiaphragm, expressed as % of maximum reversal at 2.9 uM conc.
Experiment [19] relates to Felis catus. The experiment in a line: Percent of maximum change in BP in anesthetized cat (dosed with standard combination of neostigmin (24.3 umol/kg) + atropine 15 umol/kg).
The subject of experiment [20] is Felis catus. The experiment in a line: Percent increase in contraction of nictitating membrane in anesthetized cat (dosed with standard combination of neostigmin (24.3 umol/kg) + atropine 15 umol/kg).
For experiment [21], the system named is Felis catus. In words: Percent of maximum change of HR in anesthetized cat (dosed with standard combination of neostigmin (24.3 umol/kg) + atropine 15 umol/kg).
The test system of experiment [22] is Felis catus. The experiment in a line: Percent of maximum change of decrease in HR (bpm) by vagal stimulation in anesthetized cat (dosed with standard combination of neostigmin (24.3 umol/kg) + atropine 15 umol/kg).
For experiment [23], the system named is Cavia porcellus. In words: In vivo reversal activity versus ~90% block by rocuronium in guinea pig, expressed as % of maximum reversal at 9.6 […] conc. The procedure, abridged:
as §2

The values below come from ChEMBL document CHEMBL1135836, “Cyclodextrin-derived host molecules as reversal agents for the neuromuscular blocker rocuronium bromide: synthesis and structure-activity relationships” (J Med Chem, 2002).

For orientation: ED50 means the dose that gives a 50% effect, or the effect in half of the subjects. For orientation: EC50 means the concentration that produces a half-maximal response.

On to `OCC1O[C@@H]2O[C@@H]3C(CO)O[C@H](O[C@@H]4C(CO)O[C@H](O[C@@H]5C(CO)O[C@H](O[C@@H]6C(CO)O[C@H](O[C@@H]7C(CO)O[C@H](O[C@H]1C(O)C2O)C(O)C7O)C(O)C6O)C(O)C5O)C(O)C4O)C(O)C3O` (stereo not given in full), for which the ED50 in the experiment with Cavia porcellus [1] amounted to 1580 µmol/kg. For the same compound, the Max reversal in the experiment on Cavia porcellus [2] is given as 6.4%; in the experiment listed under Mus musculus [3], 9.7%. For the same compound, in the experiment filed under Mus musculus [4], the EC50 is greater than 360 µM.

`O=S(=O)([O-])CSCC1O[C@@H]2O[C@@H]3C(CSCS(=O)(=O)[O-])O[C@H](O[C@@H]4C(CSCS(=O)(=O)[O-])O[C@H](O[C@@H]5C(CSCS(=O)(=O)[O-])O[C@H](O[C@@H]6C(CSCS(=O)(=O)[O-])O[C@H](O[C@@H]7C(CSCS(=O)(=O)[O-])O[C@H](O[C@@H]8C(CSCS(=O)(=O)[O-])O[C@H](O[C@@H]9C(CSCS(=O)(=O)[O-])O[C@H](O[C@H]1C(O)C2O)C(O)C9O)C(O)C8O)C(O)C7O)C(O)C6O)C(O)C5O)C(O)C4O)C(O)C3O.[Na+].[Na+].[Na+].[Na+].[Na+].[Na+].[Na+].[Na+]` (stereo not given in full): the ED50 in the experiment on Cavia porcellus [1] was 0.06 µmol/kg. Also, the Max reversal in the experiment on Cavia porcellus [5] is 106.5%; in the experiment listed under Mus musculus [6], 101.4%. In the experiment filed under Mus musculus [4], the EC50 is 0.36 µM.

For the compound `OCC1O[C@@H]2O[C@@H]3C(CO)O[C@H](O[C@@H]4C(CO)O[C@H](O[C@@H]5C(CO)O[C@H](O[C@@H]6C(CO)O[C@H](O[C@@H]7C(CO)O[C@H](O[C@@H]8C(CO)O[C@H](O[C@@H]9C(CO)O[C@H](O[C@H]1C(O)C2O)C(O)C9O)C(O)C8O)C(O)C7O)C(O)C6O)C(O)C5O)C(O)C4O)C(O)C3O` (stereo not given in full), in the experiment on Cavia porcellus [1], the ED50 worked out at 4 µmol/kg. For the same compound, the Max reversal in the experiment with Cavia porcellus [7] is 104.7%; in the experiment listed under Mus musculus [8] it was 94.1%. For the same compound, the EC50 in the experiment listed under Mus musculus [4] worked out at 34.6 µM.

Turning to `NC(=O)CCCSCC1O[C@@H]2O[C@@H]3C(CSCCCC(N)=O)O[C@H](O[C@@H]4C(CSCCCC(N)=O)O[C@H](O[C@@H]5C(CSCCCC(N)=O)O[C@H](O[C@@H]6C(CSCCCC(N)=O)O[C@H](O[C@@H]7C(CSCCCC(N)=O)O[C@H](O[C@@H]8C(CSCCCC(N)=O)O[C@H](O[C@@H]9C(CSCCCC(N)=O)O[C@H](O[C@H]1C(O)C2O)C(O)C9O)C(O)C8O)C(O)C7O)C(O)C6O)C(O)C5O)C(O)C4O)C(O)C3O` (stereo not given in full), the ED50 in the experiment with Cavia porcellus [1] is 0.58 µmol/kg. Moreover, the values for the Max reversal in the experiment on Cavia porcellus [9] and in the experiment filed under Mus musculus [10] were 94.2% and 85.4%, respectively. The EC50 in the experiment filed under Mus musculus [4] was found to be 5 µM.

`O=C([O-])c1ccccc1SCC1O[C@@H]2O[C@@H]3C(CO)O[C@H](O[C@@H]4C(CO)O[C@H](O[C@@H]5C(CO)O[C@H](O[C@@H]6C(CO)O[C@H](O[C@@H]7C(CO)O[C@H](O[C@@H]8C(CO)O[C@H](O[C@@H]9C(CO)O[C@H](O[C@H]1C(O)C2O)C(O)C9O)C(O)C8O)C(O)C7O)C(O)C6O)C(O)C5O)C(O)C4O)C(O)C3O.[Na+]` (stereo not given in full): in the experiment on Cavia porcellus [1], the ED50 came to 1.3 µmol/kg. In addition, the Max reversal in the experiment on Cavia porcellus [11] was 93%; in the experiment listed under Mus musculus [12] it was 86.3%. Besides, the EC50 in the experiment filed under Mus musculus [4] is 97.6 µM.

In the case of `OC1C(O)[C@@H]2O[C@H]3OC(CSCCCc4nn[n-]n4)[C@@H](O[C@H]4OC(CSCCCc5nn[n-]n5)[C@@H](O[C@H]5OC(CSCCCc6nn[n-]n6)[C@@H](O[C@H]6OC(CSCCCc7nn[n-]n7)[C@@H](O[C@H]7OC(CSCCCc8nn[n-]n8)[C@@H](O[C@H]8OC(CSCCCc9nn[n-]n9)[C@@H](O[C@H]9OC(CSCCCc%10nn[n-]n%10)[C@@H](O[C@H]1OC2CSCCCc1nn[n-]n1)C(O)C9O)C(O)C8O)C(O)C7O)C(O)C6O)C(O)C5O)C(O)C4O)C(O)C3O.[Na+].[Na+].[Na+].[Na+].[Na+].[Na+].[Na+].[Na+]` (stereo not given in full), the ED50 in the experiment on Cavia porcellus [1] came out at 0.22 µmol/kg. Besides, the Max reversal stood at 109% in the experiment on Cavia porcellus [13] and 89.9% in the experiment listed under Mus musculus [14]. Also, the EC50 in the experiment filed under Mus musculus [4] is 0.6 µM.

With `O=C(O)CCOCCSCC1O[C@@H]2O[C@@H]3C(CSCCOCCO)O[C@H](O[C@@H]4C(CSCCOCCO)O[C@H](O[C@@H]5C(CSCCOCCO)O[C@H](O[C@@H]6C(CSCCOCCO)O[C@H](O[C@@H]7C(CSCCOCCO)O[C@H](O[C@@H]8C(CSCCOCCO)O[C@H](O[C@@H]9C(CSCCOCCO)O[C@H](O[C@H]1C(O)C2O)C(O)C9O)C(O)C8O)C(O)C7O)C(O)C6O)C(O)C5O)C(O)C4O)C(O)C3O` (stereo not given in full), in the experiment with Cavia porcellus [1], the ED50 is 0.47 µmol/kg. In addition, the values for the Max reversal in the experiment listed under Mus musculus [15] and in the experiment on Cavia porcellus [16] were 66.1% and 92.2%, respectively. For the same compound, in the experiment filed under Mus musculus [4], the EC50 stood at 9.1 µM.

Take `O=C([O-])Cc1ccc(SCC2O[C@@H]3O[C@@H]4C(CSc5ccc(CC(=O)[O-])cc5)O[C@H](O[C@@H]5C(CSc6ccc(CC(=O)[O-])cc6)O[C@H](O[C@@H]6C(CSc7ccc(CC(=O)[O-])cc7)O[C@H](O[C@@H]7C(CSc8ccc(CC(=O)[O-])cc8)O[C@H](O[C@@H]8C(CSc9ccc(CC(=O)[O-])cc9)O[C@H](O[C@@H]9C(CSc%10ccc(CC(=O)[O-])cc%10)O[C@H](O[C@@H]%10C(CSc%11ccc(CC(=O)[O-])cc%11)O[C@H](O[C@H]2C(O)C3O)C(O)C%10O)C(O)C9O)C(O)C8O)C(O)C7O)C(O)C6O)C(O)C5O)C(O)C4O)cc1.[Na+].[Na+].[Na+].[Na+].[Na+].[Na+].[Na+].[Na+]` (stereo not given in full): the median effective dose (ED50) with Cavia porcellus [1] turned out to be 0.14 µmol/kg. Besides, the Max reversal in the experiment on Cavia porcellus [17] was 103.8%; in the experiment listed under Mus musculus [18], 98.9%. The 50% effective concentration (EC50) in the experiment listed under Mus musculus [4] was 1.4 µM.

Take `CN(C)C(=O)Oc1cccc([N+](C)(C)C)c1.CN1[C@@H]2CC[C@H]1C[C@H](OC(=O)C(CO)c1ccccc1)C2.[Br-]` (stereo not given in full): in the experiment on Felis catus [19], the BP turned out to be 17.7 mmHg. The Increase in the experiment on Felis catus [20] is given as -7.2%. The HR in the experiment on Felis catus [21] is given as -7.1 beats min-1. In the experiment on Felis catus [22], the Decrease is -64.8%.

Regarding `O=C([O-])CSCC1O[C@@H]2O[C@@H]3C(CSCC(=O)[O-])O[C@H](O[C@@H]4C(CSCC(=O)[O-])O[C@H](O[C@@H]5C(CSCC(=O)[O-])O[C@@H](O[C@@H]6C(CSCC(=O)[O-])O[C@H](O[C@@H]7C(CSCC(=O)[O-])O[C@H](O[C@@H]8C(CSCC(=O)[O-])O[C@H](O[C@H]1C(O)C2O)C(O)C8O)C(O)C7O)C(O)C6O)C(O)C5O)C(O)C4O)C(O)C3O.[Na+].[Na+].[Na+].[Na+].[Na+].[Na+].[Na+]` (stereo not given in full), the median effective dose (ED50) in the experiment with Cavia porcellus [1] stood at 0.93 µmol/kg. Besides, the Max reversal in the experiment on Cavia porcellus [23] came to 89.6%; in the experiment listed under Mus musculus [15] it was 97.3%. For the same compound, the EC50 in the experiment filed under Mus musculus [4] was 6.5 µM.
